Published values gathered from unrelated publications.
Protocols differ between the studies behind these lines.
EGFR: Epidermal growth factor receptor (EGFR, Homo sapiens, UniProt P00533)
EGFR G719C: Epidermal growth factor receptor (EGFR, Homo sapiens, UniProt P00533, G719C)

| Compound | target | assay | setting | quantity | value |
| --- | --- | --- | --- | --- | --- |
| C#Cc1cnc(Nc2ccnc(CO)c2)nc1Nc1ccccc1S(C)(=O)=NC#N (stereo not shown) | Epidermal growth factor receptor (EGFR, Homo sapiens, UniProt P00533, L858R) | cell-free assay | 1 µM | remaining signal | 63% |
| COc1ccc2oc(-c3ccc4nc(N)oc4c3)c/c(=N\c3ccccc3NC(=O)CCN)c2c1 | EGFR | binding | 1 µM | remaining binding | 97% |
| CNC(=O)c1ccccc1Nc1nc(Nc2ccc(CO)cc2)ncc1Cl | EGFR | enzyme activity, inhibitor, radiometric | 1 µM | remaining activity | 7.68% |
| CO[C@@H]1[C@H](N(C)C(=O)c2ccccc2)C[C@H]2O[C@]1(C)n1c3ccccc3c3c4c(c5c6ccccc6n2c5c31)C(=O)NC4 | EGFR G719C | enzyme activity, inhibitor | 1 µM | inhibition | 17% |
| N#Cc1ccc(NC(=O)Nc2ccccc2)cc1 | EGFR | cell-free assay, competition with immobilised ligand | 25 µM | remaining binding | 87% |
| COc1ccc2[nH]c3c4[nH]c5ccc(OC)cc5c4c4c(c3c2c1)C(=O)NC4=O | Epidermal growth factor receptor (EGFR, Homo sapiens, UniProt P00533, L861Q) | binding | 1 µM | remaining binding | 71% |
| C#Cc1cnc(Nc2ccc(CO)nc2)nc1Nc1ccccc1S(C)(=O)=NC#N (stereo not shown) | EGFR | enzyme activity, inhibitor, radiometric | 1 µM | remaining activity | 75.6% |
| CC#CC(=O)N1CCC[C@H]1c1nc(-c2ccc(C(=O)Nc3ccccn3)cc2)c2c(N)nccn12 | Epidermal growth factor receptor (EGFR, Homo sapiens, UniProt P00533, del752-759) | enzyme activity, inhibitor | 1 µM | inhibition | 0% |
| C[C@H]1CC[C@H](n2c3cnccc3c3cnc(Nc4ccc5c(n4)CCN(C(=O)CO)C5)nc32)CC1 | Epidermal growth factor receptor (EGFR, Homo sapiens, UniProt P00533, L858R/T790M) | cell-free assay | 1 µM | remaining signal | 93% |
| C1=C/COCc2cc(ccc2OCCN2CCCC2)Nc2nccc(n2)-c2cccc(c2)COC/1 | EGFR G719C | binding | 0.1 µM | remaining binding | 75% |
| CNC(=O)c1ccccc1Nc1nc(Nc2ccc(CO)nc2)ncc1Cl | EGFR | enzyme activity, inhibitor, radiometric | 1 µM | remaining activity | 26% |
| CCCCC(=O)Nc1ccc(-c2ccc3ncn(CCC)c(=O)c3c2)cn1 | Epidermal growth factor receptor (EGFR, Homo sapiens, UniProt P00533, T790M) | binding, competition with immobilised ligand | 0.5 µM | remaining binding | 100% |
| CN1CCN(C(=O)c2ccc(NC(=O)Nc3ccc(N(C)c4ccnc(Nc5ccc(CS(C)(=O)=O)cc5)n4)cc3)cc2)CC1 | EGFR G719C | binding | 1 µM | remaining binding | 95% |
| C#Cc1cnc(Nc2ccc(CO)cc2)nc1Nc1ccccc1C(=O)NC | EGFR | enzyme activity, inhibitor, radiometric | 1 µM | remaining activity | 10.1% |
| C=CC(=O)N1CCC([C@@H]2CCNc3c(C(N)=O)c(-c4ccc(Oc5ccccc5)cc4)nn32)CC1 | Epidermal growth factor receptor (EGFR, Homo sapiens, UniProt P00533, G719S) | cell-free assay | 1 µM | inhibition | 95% |
| Cc1ccc(NC(=O)c2ccnc(C(F)(F)F)c2)cc1-c1cc(OCCO)nc(N2CCOCC2)c1 | EGFR G719C | binding | 1 µM | remaining binding | 97% |
